The results in this text go back to ChEMBL document CHEMBL1158162, “Identifying structural features on 1,1-diphenyl-hexahydro-oxazolo[3,4-a]pyrazin-3-ones critical for Neuropeptide S antagonist activity” (2008).

The structures appear in SMILES notation.

A short description of experiment [1]: Antagonist activity at NPS Ile107 mutant receptor expressed in RD-HGA16 cells assessed by calcium mobilization by FlexStation assay. The format is functional. A digest of the protocol: (§1)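 Cells loaded with calcium3 dye for 1 h; calcium mobilization read on FlexStation. Compounds tested separately for intrinsic activity and for inhibition of NPS. Ke from an 8-point half-log NPS concentration-response run with and without one compound concentration, at least two concentrations giving at least four-fold rightward EC50 shift; Ke = [L]/(DR-1). Mean ± SE, at least three independent experiments.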

Experiment [2] can be described thus: Antagonist activity at NPS Asn107 mutant receptor expressed in RD-HGA16 cells assessed by calcium mobilization by FlexStation assay. The format is functional. A digest of the protocol:
as §1

Another experiment concerns RD-HGA16. Kind of experiment: Ratio of Ke for NPS Asn107 mutant receptor to Ke for NPS Ile107 mutant receptor expressed in RD-HGA16 cells. The format is cell-based.
Experiment [3] in a line: Antagonist activity at NPS Ile107 mutant receptor expressed in RD-HGA16 cells. It counts as functional. A digest of the protocol: as §1
Experiment [4] in a line: Antagonist activity at NPS Asn107 mutant receptor expressed in RD-HGA16 cells. It counts as functional. A digest of the protocol: as §1

For `N[C@H](Cc1ccccc1)C(=O)N1CCN2C(=O)OC(c3ccccc3)(c3ccccc3)C2C1` (stereo partly specified), the Ke in experiment [1] stood at 911 nM; in experiment [2] it was 4640 nM. Moreover, the Ratio Ke in the experiment on RD-HGA16 worked out at 5.1.
The corresponding values for `O=C(OCc1ccccc1)N1CCN2C(=O)OC(c3ccccc3)(c3ccccc3)C2C1` (stereo unspecified) are 354 nM, 353 nM and 1.
In the same order, the values of `CCOC(=O)CNC(=O)N1CCN2C(=O)OC(c3ccccc3)(c3ccccc3)C2C1` (stereo unspecified) are 726 nM, 1260 nM and 1.7.
As for `O=C(NCc1ccccc1)N1CCN2C(=O)OC(c3ccccc3)(c3ccccc3)C2C1` (stereo unspecified), the Kb in experiment [3] is 32.6 nM; in experiment [4], 21.7 nM. Moreover, the Ke in experiment [1] came out at 9.9 nM; in experiment [2] it was 47 nM. Moreover, the Ratio Ke in the experiment with RD-HGA16 was found to be 4.8.
For `O=C(O)CNC(=O)N1CCN2C(=O)OC(c3ccccc3)(c3ccccc3)C2C1` (stereo unspecified), the Ke in experiment [1] and in experiment [2] was above 4000 nM in each case.
Turning to `O=C(NCCc1ccc2c(c1)OCO2)N1CCN2C(=O)OC(c3ccccc3)(c3ccccc3)C2C1` (stereo unspecified), the Ke in experiment [1] stood at 567 nM; in experiment [2] it was 690 nM. In the experiment with RD-HGA16, the Ratio Ke amounted to 1.2.
Regarding `O=C1OC(c2ccccc2)(c2ccccc2)C2CN(C(=S)NCCN3CCCCC3)CCN12` (stereo unspecified), the Ke worked out at 280 nM in experiment [1] and 354 nM in experiment [2]. Moreover, the Ratio Ke with RD-HGA16 amounted to 1.3.
As for `O=C(NCc1ccc(F)cc1)N1CCN2C(=O)OC(c3ccccc3)(c3ccccc3)C2C1` (stereo unspecified), the Kb in experiment [3] came to 27.9 nM; in experiment [4] it was 16.9 nM; in experiment [1] (RD-HGA16), 27.9 nM; in experiment [2] (RD-HGA16), 16.9 nM. Besides, the Ke was 13.7 nM in experiment [1] and 52 nM in experiment [2]. Further, the Ratio Ke in the experiment on RD-HGA16 turned out to be 3.8.
`O=C(COc1ccc(F)cc1)N1CCN2C(=O)OC(c3ccccc3)(c3ccccc3)C2C1` (stereo unspecified): the Ke in experiment [1] is 244 nM; in experiment [2], 267 nM. Further, the Ratio Ke with RD-HGA16 amounted to 1.1.
As for `O=C1OC(c2ccccc2)(c2ccccc2)C2CN(CCCCc3ccc(F)cc3)CCN12` (stereo unspecified), the Ke is 1110 nM in experiment [1] and 1100 nM in experiment [2]. In addition, the Ratio Ke in the experiment on RD-HGA16 amounted to 1.
Turning to `CN1CCN2C(=O)OC(c3ccccc3)(c3ccccc3)C2C1` (stereo unspecified), the Ke in experiment [1] and in experiment [2] was above 4000 nM in each case.
Take `O=C(NCCc1ccc(F)cc1)N1CCN2C(=O)OC(c3ccccc3)(c3ccccc3)C2C1` (stereo unspecified): the Ke is given as 321 nM in experiment [1] and 326 nM in experiment [2]. The Ratio Ke in the experiment with RD-HGA16 is 1.
In the same order, the values of `O=C(NCCCCc1ccccc1)N1CCN2C(=O)OC(c3ccccc3)(c3ccccc3)C2C1` (stereo unspecified) are 537 nM, 437 nM and 0.8.
The corresponding values for `O=C(NCCN1CCCCC1)N1CCN2C(=O)OC(c3ccccc3)(c3ccccc3)C2C1` (stereo unspecified) are 109 nM, 490 nM and 4.5.
The corresponding values for `O=C1OC(c2ccccc2)(c2ccccc2)C2CN(C(=S)NCCN3CCOCC3)CCN12` (stereo unspecified) are 3760 nM, 2560 nM and 0.7.
For the molecule `O=C(CCc1ccc(F)cc1)N1CCN2C(=O)OC(c3ccccc3)(c3ccccc3)C2C1` (stereo unspecified), the figures for the Ke in experiment [1] and in experiment [2] were 339 nM and 460 nM, respectively. Moreover, in the experiment with RD-HGA16, the Ratio Ke is 1.4.
The corresponding values for `O=C(NCCCc1ccccc1)N1CCN2C(=O)OC(c3ccccc3)(c3ccccc3)C2C1` (stereo unspecified) are 309 nM, 417 nM and 1.3.
The corresponding values for `CN(Cc1ccc(F)cc1)C(=O)N1CCN2C(=O)OC(c3ccccc3)(c3ccccc3)C2C1` (stereo unspecified) are 214 nM, 588 nM and 2.8.
The corresponding values for `C[C@@H](NC(=O)N1CCN2C(=O)OC(c3ccccc3)(c3ccccc3)C2C1)c1ccccc1` (stereo partly specified) are 317 nM, 229 nM and 0.7.
